Screening data from PubChem.
The entries come from a sample that favours hits as a whole.
Hep lipid drop: modulators of hepatic lipid droplet formation | inhibition, % at 6.5 µM | actives 0.4% (n = 240,000) | AML12 mouse hepatocytes, oleate lipid droplets, BODIPY imaging;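 active = lipid droplet intensity inhibited by at least 50%, with more than 500 cells counted; inconclusive = wells with under 300 cells, treated as cytotoxic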
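System: AML12 hepatocytes (mouse). Probe or stimulus: oleic acid at 100 µM to induce lipid droplet formation. Times: overnight treatment with compound plus oleate. Detection: Image-based BODIPY and DAPI two-channel analysis. Evaluation: percent inhibition of filter-corrected integrated lipid droplet intensity per well.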
MPTP inh: blocks calcium-induced mitochondrial swelling | inhibition, % at 10 µM | isolated mouse mitochondria, Ca2+ swelling absorbance, 30 min | actives 1.4% (n = 360,000);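 active = inhibition of 50% or more, scaled per plate between neutral and stimulator controls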;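 also: 0% = DMSO wells given calcium and 100% = 1 mM EGTA wells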
T cruzi inh: T. cruzi replication inhibition | T. cruzi beta-gal in NIH3T3, luminescence, 90 h | inhibition, % (test concentration not listed) | actives 1.4% (n = 300,000);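 active = mean inhibition across valid replicates above about 55%, limit read from the data; inconclusive = mean below that limit but half or more replicates reach it; inactive = mean below it, under half of replicates reach it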;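 also: signal also drops with host cell toxicity which is not excluded here; 0% = plate median of DMSO wells and 100% = zero luminescence signal; higher percent means less beta-gal luminescence so fewer parasites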
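System: mouse NIH/3T3 fibroblasts infected with β-gal-expressing T. cruzi Tulahuen C4 / Input: NIH/3T3 cells, 5,000 per well / Buffer or medium: Low-serum DMEM with 2% FBS / Probe or stimulus: 5000 reporter trypomastigotes per well / Schedule: ≥90 h infection period, 3 h prior cell attachment / Measured by: GalScreen luminescence, 60 min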
L major viab: Leishmania major promastigote growth inhibition; actives 9% (n = 200,000); Leishmania major promastigotes, resazurin fluorescence viability; inhibition, % at 10 µM; in the data active = inhibition above about 50%;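 also: promastigotes grown with compound for 44 hours at 28 °C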
DTT redox prof: compounds producing H2O2 with reducing agent – biochemical, NIH compound library profiling, artefact control for MLSCN library redox annotation, primary screen; DTT-dependent redox cycling H2O2, phenol red/HRP absorbance; 100% = 100 µM peroxide control, 0% = buffer; activation, % at 10 µM; actives 0.03% (n = 200,000); AID 878;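 active = activation of at least 50% relative to the plate's high and low controls in the primary single-dose screen; inactive = activation below 50%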;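 also: compound incubated with DTT at 0.8 mM final as the reducing agent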
Hep lipid conf: confirmation of inhibitors of hepatic lipid droplet formation; AML12 mouse hepatocytes, BODIPY lipid droplet imaging; droplets induced with 100 µM oleic acid; shares compounds with Hep lipid drop; AID 463183; actives 65% (n = 870); inhibition, % at 5.2 µM;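 active = inhibition of lipid droplet metric at least 50%, with more than 300 cells in each of four replicates; inconclusive = wells under 300 cells, flagged as toxic or low count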;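 also: plate controls were DMSO with oleic acid for no effect and 5 µM Triacsin-C for full effect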
AML12 tox img: counter-screen for cytotoxicity in AML12 mouse hepatocytes; shares compounds with Hep lipid drop; DAPI nuclear morphology cytotoxicity imaging; hits give high values; cells fed 100 µM oleate overnight; z-score at 5 µM; actives 3% (n = 870); AID 463200; in the data active = z-score above about 6.3;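 also: compound exposure lasted overnight at 37 °C before fixation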
AML12 tox conf: confirmation of cytotoxicity in AML12 mouse hepatocytes; shares compounds with Hep lipid drop; AML12 mouse hepatocyte viability, ATP luminescence; cells loaded with 100 µM oleic acid; cytotoxicity, % at 50 µM; 530 tested, under 10 active;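 active = cytotoxicity above 50% in each of four replicates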;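 also: compound exposure lasted overnight at 37 °C before the ATP read; 0% = DMSO-treated cells and 100% = wells with no cells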
Starred values were filed as active, the others as inactive; ? = inconclusive; · = not tested or not shown.

SMILES | Hep lipid drop | MPTP inh | T cruzi inh | L major viab | DTT redox prof | Hep lipid conf | AML12 tox img | AML12 tox conf
Cc1ccc(C(=O)N2CCCC2(C)C(=O)NCC(C)C)cc1F (stereo unspecified) | · | 0 | · | · | · | · | · | ·
COc1ccc(OC)c(NC(=O)Cc2coc3ccc4ccccc4c23)c1 | 51* | -2 | -11 | 14 | 0 | 85* | 0.52 | 12
Cc1nn(-c2ccc(N3CCOCC3)nn2)c(C)c1CCC(=O)NCc1ccccc1F | -1 | -1 | -1 | · | · | · | · | ·
CCOc1ccc(CCNC(=O)C2CCN(S(=O)(=O)N3CCCCC3)CC2)cc1OCC | 108* | 0 | 18 | -1 | 0 | 105* | -0.36 | ·
Cc1cc(Cl)ccc1NC(=S)NCc1ccc(S(N)(=O)=O)cc1 | -30 | -1 | -3 | 15 | -1 | · | · | ·
CCc1cccc(C)c1NC(=O)Nc1c(Br)cnn1C | 9 | 0 | 0 | · | · | · | · | ·
CC1CCc2c(sc3nc(SCC(=O)NCc4ccco4)nc(N)c23)C1 (stereo unspecified) | · | 2 | 9 | 14 | 2 | · | · | ·
COc1ccc(CCNC(=O)[C@H](C)N2C(=O)N3CCc4c([nH]c5ccccc45)[C@@]3(C)C2=O)cc1OC | 87* | -2 | 12 | · | · | 102* | -1.6 | 20
COc1ccccc1CNC(=O)/C=C/c1ccc(S(=O)(=O)NCc2ccco2)cc1 | 16 | 2 | -13 | 10 | 0 | · | · | ·
Cc1ccc2c(c1)c1c(n2CC(O)CNC(CO)(CO)CO)CCCC1 (stereo unspecified) | · | -2 | -2 | -2 | -2 | · | · | ·
NC(=O)CC(NC(=O)Cc1cccc2ccccc12)c1ccc(N2CCN(c3ccc(F)cc3)CC2)c([N+](=O)[O-])c1 (stereo unspecified) | 53* | 0 | -4 | · | · | 18 | -0.64 | ·
CCOc1cc(CNC(=O)CCCn2c(=O)c3cccn3c3cccnc32)cc(OCC)c1OCC | 92* | -1 | 39 | · | · | 107* | 0.45 | -2
CC(C)C(C)(C#N)NC(=O)CSc1nc2scc(-c3ccc(F)cc3)c2c(=O)n1Cc1ccccc1 (stereo unspecified) | 105* | 2 | 28 | 35 | 1 | 113* | -0.29 | ·
Cc1nc(NS(=O)(=O)c2ccccc2)sc1C(=O)NNS(=O)(=O)c1ccccc1 | -7 | -3 | 1 | · | · | · | · | ·
Cc1nc2ccccn2c1C(=O)OCC#N | 32 | -2 | -2 | 2 | 0 | · | · | ·
O=C(Nc1ccccc1)N1CCSc2cc(Cl)ccc21 | · | 6 | -2 | -1 | 1 | · | · | ·
Cc1ccc(C(=O)NCC(=O)NCCCc2ccccc2)cc1 | -24 | -1 | 0 | · | · | · | · | ·
O=C(NCc1ccccc1F)c1cccc(S(=O)(=O)NCc2ccccc2)c1 | 0 | 1 | 4 | · | · | · | · | ·
CC(Sc1nnc(Nc2ccccc2)s1)C(=O)Nc1nc(-c2ccccc2)cs1 (stereo unspecified) | 54* | 1 | 6 | 27 | 0 | 96* | -0.7 | 12
CN1CCN(c2ncnc3c2ncn3[C@H]2CN(Cc3ccc(F)cc3)C[C@@H](CO)O2)CC1 | · | 1 | · | · | · | · | · | ·
COc1ccc(NS(=O)(=O)c2cc(NC(=O)c3cncc(Br)c3)ccc2OC)cc1 | · | -2 | · | · | · | · | · | ·
COC(=O)c1cc(-c2ccc(OC)cc2)nc2nc(SC)[nH]c(=O)c12 | 67* | 0 | -4 | · | · | 27 | -0.77 | ·
C/C(=N\NC(=O)c1cccc(Cl)c1)c1cccc(NC(=O)c2ccco2)c1 | -1 | -1 | -6 | 32 | 2 | · | · | ·
CC(C)NC(=O)N(Cc1ccccc1)Cc1cccs1 | -22 | 1 | -6 | · | · | · | · | ·
Cc1cc(N2CCN(S(=O)(=O)c3ccc(Cl)cc3)CC2)c2ccccc2n1 | -2 | 7 | 3 | 33 | 0 | · | · | ·
SMILES | Hep lipid drop | MPTP inh | T cruzi inh | L major viab | DTT redox prof | Hep lipid conf | AML12 tox img | AML12 tox conf
COc1ccc(N=NC2C(=O)N(c3ccccc3)N=C2C)cc1 (stereo unspecified) | 52* | 3 | 7 | · | · | 102* | -0.5 | 10
O=C(NCCCN1CCOCC1)c1c(F)c(F)c(F)c(F)c1F | 0 | 2 | -12 | · | · | · | · | ·
COc1ccc(CCNC(=O)c2ccc(CNc3nc(=S)[nH]c4ccccc34)cc2)cc1OC | 52* | -3 | 29 | 7 | 0 | 101* | -0.26 | 14
C=CCc1cccc(/C=N/NC(=O)CNc2cccc3ccccc23)c1O | 9 | 48 | 38 | -14 | 0 | · | · | ·
CCOc1ccc(CCNC(=O)CCS(=O)(=O)c2ccc(C)cc2)cc1OCC | 102* | 0 | 1 | · | · | 95* | -0.82 | 8
CCOc1ccc(-c2nonc2NC(=O)c2ccco2)cc1 | 74* | 0 | -1 | · | · | 93* | -0.94 | 14
O=C1C(NS(=O)(=O)c2ccccc2)=C(N2CCN(c3ccc(F)cc3)CC2)C(=O)c2ccccc21 | 79* | 3 | 8 | · | · | 81* | -1.4 | 17
Cc1cc(=O)oc2cc(OCC(=O)NCCCN3CCCC3=O)ccc12 | 52* | 0 | -11 | · | · | 21 | -0.74 | ·
COc1cc(NC(=O)CSc2nc3c(C)ccc(C)c3cc2C)c(C(=O)O)cc1OC | 0 | 4 | 2 | -9 | 0 | · | · | ·
CCOc1ccc(CCNC(=O)CCNS(=O)(=O)c2ccc(Br)cc2)cc1OCC | 75* | -1 | 15 | · | · | 98* | -0.36 | 15
CCOc1ccc(CCNC(=O)CCC(=O)N2CCOc3ccccc32)cc1OCC | 83* | 0 | 0 | · | · | 111* | -0.36 | 17
Cc1ccc(NC(=O)CSc2nc3ccccc3nc2N2CCCC2)cc1 | 70* | 0 | -4 | · | · | 104* | 0.86 | 4
CCc1ccc(NC(=O)CSc2nc3ccccc3nc2N2CCCC2)cc1 | 74* | 1 | 14 | · | · | 101* | 0.98 | 1
O=C1C(Cc2ccc(F)cc2)SC(=Nc2ccccc2)N1c1ccccc1 (stereo unspecified) | -52 | -1 | 2 | 41 | 1 | · | · | ·
O=S(=O)(c1ccc2c(c1)OCCO2)N1CCC(n2nnc3cc(F)ccc32)CC1 | 0 | 10 | 4 | 17 | -3 | · | · | ·
Cc1ccc(N2C(N)=C(C#N)C(c3cc(CN4CCOCC4)cs3)C3=C2CC(C)(C)CC3=O)cc1 (stereo unspecified) | 75* | -1 | 22 | 48 | 0 | 87* | 0.078 | 3
CCCOC(=O)c1ccc(NC(=O)c2ccccc2[N+](=O)[O-])cc1 | 5 | -2 | 6 | -8 | -1 | · | · | ·
Cc1ccc2cc(/C=N/NC(=O)[C@H]3C[C@@H]3c3ccccc3)c(Cl)nc2c1 | 75* | 15 | 55* | 35 | -1 | 50 | 0.51 | -1
